ChEMBL document CHEMBL4257459, “Synergistic antifungal effect of cyclized chalcone derivatives and fluconazole against Candida albicans” (2017)
Values after ≈ are worked out from the molar mass of the structure shown.

Legend:
Candida albicans [1] = test: Antifungal activity against fluconazole susceptible Candida albicans 002B1 in presence of fluconazole by CLSI protocol based broth microdilution method; type: functional
Candida albicans [2] = test: Antifungal activity against fluconazole resistant Candida albicans 167-2 by CLSI protocol based broth microdilution method; type: functional
How it was run: (§1)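 Broth microdilution per CLSI M27-A3 against clinical C. albicans isolates. Strains sub-cultured at least twice on Tryptone Soya Agar, 37 °C, 48 h. Compounds dissolved in DMSO at 2000 μg mL–1 stock. Fluconazole positive control, plus culture, media and vehicle controls. Run in duplicate; MIC in μg mL–1.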

Candida albicans [3] = test: Inhibition of ABC efflux pumps in fluconazole susceptible Candida albicans 0079gr assessed as reduction in energy-dependent rhodamine 6G efflux in presence of 0.1 M glucose after 25 mins by fluorescence assay relative to control
How it was run: (§2)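 Cells grown in TSB at 37 °C for 8 h, washed, resuspended in glucose-free PBS at 1 × 10^8 cells. De-energized 45 min with 5 mM deoxyglucose plus 5 mM dinitrophenol. […] Washed, sampled 5–25 min, then 0.1 M glucose added. Absorbance 527 nm, R6G from standard curve.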

Candida albicans [4] = test: Inhibition of ABC efflux pumps in fluconazole susceptible Candida albicans 004B1 assessed as reduction in energy-dependent rhodamine 6G efflux in presence of 0.1 M glucose after 25 mins by fluorescence assay relative to control; how it was run: as §2
Candida albicans [5] = test: Antifungal activity against fluconazole susceptible Candida albicans 0079gr in presence of fluconazole by CLSI protocol based broth microdilution method; type: functional
Candida albicans [6] = test: Inhibition of ergosterol biosynthesis in fluconazole susceptible Candida albicans ATCC 90028 at 0.5 to 1 times MIC relative to control; type: functional
How it was run: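 ATCC90028 grown in 50 ml TSB with MIC and ½ MIC of compound; untreated and 8 μg mL–1 fluconazole controls. Sterols extracted by alcoholic KOH method and spectrophotometrically scanned; ergosterol % calculated from A281.5 and A230 (E values 290 and 518) with dilution factor, per pellet weight.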

Candida albicans [7] = test: Antifungal activity against Candida albicans ATCC 90028 in presence of fluconazole by CLSI protocol based broth microdilution method; type: functional
Candida albicans [8] = test: Inhibition of ABC efflux pumps in fluconazole resistant Candida albicans 167-1 assessed as reduction in energy-dependent rhodamine 6G efflux in presence of 0.1 M glucose after 25 mins […] relative to control
Candida albicans [9] = test: Inhibition of ABC efflux pumps in fluconazole susceptible Candida albicans 002B1 assessed as reduction in energy-dependent rhodamine 6G efflux in presence of 0.1 M glucose after 25 mins […] relative to control
Candida albicans [10] = test: Antifungal activity against fluconazole resistant Candida albicans 167-1 in presence of fluconazole by CLSI protocol based broth microdilution method; type: functional
How it was run: (§3)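 Checkerboard-style combination with fluconazole at a 1 : 1 ratio, over concentrations 2–4 fold below each agent's MIC alone, by CLSI broth microdilution. Fractional inhibitory concentration index calculated and interpreted as synergy (<0.5), additive (0.5–1), indifferent or antagonistic.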

Candida albicans [11] = test: Inhibition of ABC efflux pumps in fluconazole susceptible Candida albicans 0072gr assessed as reduction in energy-dependent rhodamine 6G efflux in presence of 0.1 M glucose after 25 mins […] relative to control
Candida albicans [12] = test: Antifungal activity against fluconazole susceptible Candida albicans 003gr in presence of fluconazole by CLSI protocol based broth microdilution method; type: functional
Candida albicans [13] = test: Inhibition of ergosterol biosynthesis in fluconazole resistant Candida albicans A171 at 0.5 to 1 times MIC relative to control; type: functional
How it was run: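 Total sterols quantified by alcoholic KOH extraction in cells grown in 50 ml TSB with compounds at MIC and ½ MIC; untreated and 8 μg mL–1 fluconazole controls. Spectral scan; ergosterol content from A281.5 and A230 absorbances, dilution factor and pellet weight, correcting for 24(28) DHE.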

Candida albicans [14] = test: Antifungal activity against fluconazole resistant Candida albicans A171 by CLSI protocol based broth microdilution method; type: functional; how it was run: as §1
Candida albicans [15] = test: Antifungal activity against fluconazole resistant Candida albicans A171 in presence of fluconazole by CLSI protocol based broth microdilution method; type: functional; how it was run: as §3
Candida albicans [16] = test: Antifungal activity against Candida albicans ATCC 90028 by CLSI protocol based broth microdilution method; type: functional
How it was run: (§4)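 Clinical isolates and control strain subcultured at least twice on TSA, 37 °C, 48 h. MICs by CLSI M27-A3 broth microdilution; compounds dissolved in DMSO to 2000 μg mL–1 stock. Fluconazole positive control, culture, media and DMSO vehicle controls in each run. Duplicate experiments; MIC in μg mL–1.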

Candida albicans [17] = test: Antifungal activity against fluconazole susceptible Candida albicans 002B1 by CLSI protocol based broth microdilution method; type: functional; how it was run: as §4
Candida albicans [18] = test: Antifungal activity against fluconazole susceptible Candida albicans 003gr by CLSI protocol based broth microdilution method; type: functional; how it was run: as §4
Candida albicans [19] = test: Inhibition of ABC efflux pumps in fluconazole resistant Candida albicans 167-2 assessed as reduction in energy-dependent rhodamine 6G efflux in presence of 0.1 M glucose after 25 mins […] relative to control
Candida albicans [20] = test: Antifungal activity against fluconazole susceptible Candida albicans 0072gr in presence of fluconazole by CLSI protocol based broth microdilution method; type: functional
Candida albicans [21] = test: Inhibition of ABC efflux pumps in fluconazole resistant Candida albicans A171 assessed as reduction in energy-dependent rhodamine 6G efflux in presence of 0.1 M glucose after 25 mins by fluorescence assay relative to control; how it was run: as §2
Candida albicans [22] = test: Inhibition of ABC efflux pumps in fluconazole susceptible Candida albicans 003gr assessed as reduction in energy-dependent rhodamine 6G efflux in presence of 0.1 M glucose after 25 mins […] relative to control
Candida albicans [23] = test: Antifungal activity against fluconazole resistant Candida albicans 167-2 in presence of fluconazole by CLSI protocol based broth microdilution method; type: functional; how it was run: as §3
Candida albicans [24] = test: Antifungal activity against fluconazole susceptible Candida albicans 004gr in presence of fluconazole by CLSI protocol based broth microdilution method; type: functional
Candida albicans [25] = test: Antifungal activity against fluconazole resistant Candida albicans 167-1 by CLSI protocol based broth microdilution method; type: functional; how it was run: as §1
Candida albicans [26] = test: Antifungal activity against fluconazole susceptible Candida albicans 0072gr by CLSI protocol based broth microdilution method; type: functional; how it was run: as §4
Candida albicans [27] = test: Antifungal activity against fluconazole susceptible Candida albicans 0079gr by CLSI protocol based broth microdilution method; type: functional; how it was run: as §4
Candida albicans [28] = test: Antifungal activity against fluconazole susceptible Candida albicans 004B1 by CLSI protocol based broth microdilution method; type: functional; how it was run: as §4
Candida albicans [29] = test: Antifungal activity against fluconazole susceptible Candida albicans 004B1 in presence of fluconazole by CLSI protocol based broth microdilution method; type: functional
Candida albicans [30] = test: Inhibition of ABC efflux pumps in fluconazole susceptible Candida albicans 004gr assessed as reduction in energy-dependent rhodamine 6G efflux in presence of 0.1 M glucose after 25 mins by fluorescence assay relative to control; how it was run: as §2
Candida albicans [31] = test: Antifungal activity against fluconazole susceptible Candida albicans 004gr by CLSI protocol based broth microdilution method; type: functional; how it was run: as §4

Row | SMILES | fractional inhibitory concentration index (FICI) (Candida albicans [1]) | MIC (Candida albicans [2]) | inhibition (Candida albicans [3]) | inhibition (Candida albicans [4]) | fractional inhibitory concentration index (FICI) (Candida albicans [5]) | inhibition (INH) (Candida albicans [6]) | fractional inhibitory concentration index (FICI) (Candida albicans [7]) | inhibition (Candida albicans [8]) | inhibition (Candida albicans [9]) | fractional inhibitory concentration index (FICI) (Candida albicans [10]) | inhibition (Candida albicans [11]) | fractional inhibitory concentration index (FICI) (Candida albicans [12]) | inhibition (INH) (Candida albicans [13]) | MIC (Candida albicans [14]) | fractional inhibitory concentration index (FICI) (Candida albicans [15]) | MIC (Candida albicans [16]) | MIC (Candida albicans [17]) | MIC (Candida albicans [18]) | inhibition (Candida albicans [19]) | fractional inhibitory concentration index (FICI) (Candida albicans [20]) | also measured
1 | O=C(/C=C/c1ccccc1)c1ccccc1 [CHALCONE] | 0.75 - 4.38 | 31 to 62 µg/mL (≈ 149 to 298 µM) | < 20% | < 20% | 0.75 - 4.38 | 66 - 99% | 0.75 - 4.38 | < 20% | < 20% | 0.562 - 0.62 | < 20% | 0.75 - 4.38 | 49 - 94% | 31 to 62 µg/mL (≈ 149 to 298 µM) | 0.562 - 0.62 | 31 to 62 µg/mL (≈ 149 to 298 µM) | 31 to 62 µg/mL (≈ 149 to 298 µM) | 31 to 62 µg/mL (≈ 149 to 298 µM) | < 20% | 0.75 - 4.38 | inhibition (Candida albicans [21]): < 20%; inhibition (Candida albicans [22]): < 20%; fractional inhibitory concentration index (FICI) (Candida albicans [23]): 0.562 - 0.62; fractional inhibitory concentration index (FICI) (Candida albicans [24]): 0.75 - 4.38; MIC (Candida albicans [25]): 31 to 62 µg/mL (≈ 149 to 298 µM); MIC (Candida albicans [26]): 31 to 62 µg/mL (≈ 149 to 298 µM); MIC (Candida albicans [27]): 31 to 62 µg/mL (≈ 149 to 298 µM); MIC (Candida albicans [28]): 31 to 62 µg/mL (≈ 149 to 298 µM); fractional inhibitory concentration index (FICI) (Candida albicans [29]): 0.75 - 4.38; inhibition (Candida albicans [30]): < 20%; MIC (Candida albicans [31]): 31 to 62 µg/mL (≈ 149 to 298 µM)
2 | O=C1NC(c2ccccc2)=CC(c2ccccc2)N1 (stereo not drawn) | 0.31 - 1.5 | 8 to 16 µg/mL (≈ 32 to 63.9 µM) | < 20% | < 20% | 0.31 - 1.5 | 66 - 99% | 0.31 - 1.5 | < 20% | < 20% | 0.129 - 0.27 | < 20% | 0.31 - 1.5 | 49 - 94% | 8 to 16 µg/mL (≈ 32 to 63.9 µM) | 0.129 - 0.27 | 1 to 8 µg/mL (≈ 4 to 32 µM) | 1 to 8 µg/mL (≈ 4 to 32 µM) | 1 to 8 µg/mL (≈ 4 to 32 µM) | < 20% | 0.31 - 1.5 | inhibition (Candida albicans [21]): < 20%; inhibition (Candida albicans [22]): < 20%; fractional inhibitory concentration index (FICI) (Candida albicans [23]): 0.129 - 0.27; fractional inhibitory concentration index (FICI) (Candida albicans [24]): 0.31 - 1.5; MIC (Candida albicans [25]): 8 to 16 µg/mL (≈ 32 to 63.9 µM); MIC (Candida albicans [26]): 1 to 8 µg/mL (≈ 4 to 32 µM); MIC (Candida albicans [27]): 1 to 8 µg/mL (≈ 4 to 32 µM); MIC (Candida albicans [28]): 1 to 8 µg/mL (≈ 4 to 32 µM); fractional inhibitory concentration index (FICI) (Candida albicans [29]): 0.31 - 1.5; inhibition (Candida albicans [30]): < 20%; MIC (Candida albicans [31]): 1 to 8 µg/mL (≈ 4 to 32 µM)
3 | NC(=S)N1N=C(c2ccccc2)CC1c1ccccc1 (stereo not drawn) | 1.97 - 4.28 | 500 µg/mL (≈ 1780 µM) | < 20% | < 20% | 1.97 - 4.28 | 66 - 99% | 1.97 - 4.28 | < 20% | < 20% | 0.75 - 1.5 | < 20% | 1.97 - 4.28 | 49 - 94% | 500 µg/mL (≈ 1780 µM) | 0.75 - 1.5 | 125 to 500 µg/mL (≈ 444 to 1780 µM) | 125 to 500 µg/mL (≈ 444 to 1780 µM) | 125 to 500 µg/mL (≈ 444 to 1780 µM) | < 20% | 1.97 - 4.28 | inhibition (Candida albicans [21]): < 20%; inhibition (Candida albicans [22]): < 20%; fractional inhibitory concentration index (FICI) (Candida albicans [23]): 0.75 - 1.5; fractional inhibitory concentration index (FICI) (Candida albicans [24]): 1.97 - 4.28; MIC (Candida albicans [25]): 500 µg/mL (≈ 1780 µM); MIC (Candida albicans [26]): 125 to 500 µg/mL (≈ 444 to 1780 µM); MIC (Candida albicans [27]): 125 to 500 µg/mL (≈ 444 to 1780 µM); MIC (Candida albicans [28]): 125 to 500 µg/mL (≈ 444 to 1780 µM); fractional inhibitory concentration index (FICI) (Candida albicans [29]): 1.97 - 4.28; inhibition (Candida albicans [30]): < 20%; MIC (Candida albicans [31]): 125 to 500 µg/mL (≈ 444 to 1780 µM)
